In brackets after ≈: the same amount, converted by molar mass.
Legend:
Escherichia coli = experiment: Antimicrobial activity against Escherichia coli ATCC 25922 by twofold broth dilution method; format: functional
In short: (§1)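 Two-fold broth dilution in 96-well micro-test plates, following NCCLS recommendations. Enoxacin and Chloromycin served as positive controls for bacteria, and Fluconazole for fungi. The read-out is the MIC in µg/mL.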

Shigella dysenteriae = experiment: Antimicrobial activity against Shigella dysenteriae ATCC 49550 by twofold broth dilution method; format: functional
In short: (§2)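 Antibacterial MIC, determined by two-fold serial broth dilution following the NCCLS-recommended method. Clinical antimicrobial drugs were run alongside as positive controls.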

Staphylococcus aureus [1] = experiment: Antimicrobial activity against Staphylococcus aureus ATCC 25923 by twofold broth dilution method; format: functional; in short: as §1
Saccharomyces cerevisiae = experiment: Antifungal activity against Saccharomyces cerevisiae ATCC 9763 by twofold broth dilution method; format: functional; in short: as §1
Aspergillus fumigatus = experiment: Antifungal activity against Aspergillus fumigatus ATCC 96918 by twofold broth dilution method; format: functional; in short: as §1
Proteus vulgaris = experiment: Antimicrobial activity against Proteus vulgaris ATCC 6896 by twofold broth dilution method; format: functional; in short: as §1
Micrococcus luteus = experiment: Antimicrobial activity against Micrococcus luteus ATCC 4698 by twofold broth dilution method; format: functional; in short: as §1
Staphylococcus aureus [2] = experiment: Antimicrobial activity against methicillin-resistant Staphylococcus aureus N 315 by twofold broth dilution method; format: functional; in short: as §2
Salmonella typhi = experiment: Antimicrobial activity against Salmonella typhi ATCC 9484 by twofold broth dilution method; format: functional, Salmonella enterica subsp. enterica serovar Typhi; settings: Salmonella enterica; in short: as §2
Candida albicans = experiment: Antifungal activity against Candida albicans ATCC 76615 by twofold broth dilution method; format: functional; in short: as §1
Bacillus subtilis = experiment: Antimicrobial activity against Bacillus subtilis ATCC 6633 by twofold broth dilution method; format: functional; in short: as §1

SMILES	MIC (Escherichia coli) [µg/mL]	MIC (Shigella dysenteriae) [µg/mL]	MIC (Staphylococcus aureus [1]) [µg/mL]	MIC (Saccharomyces cerevisiae) [µg/mL]	MIC (Aspergillus fumigatus) [µg/mL]	MIC (Proteus vulgaris) [µg/mL]	MIC (Micrococcus luteus) [µg/mL]	MIC (Staphylococcus aureus [2]) [µg/mL]	MIC (Salmonella typhi) [µg/mL]	MIC (Candida albicans) [µg/mL]	MIC (Bacillus subtilis) [µg/mL]
Cc1cc(=O)oc2cc(OCCCCBr)ccc12	256 (≈ 823 µM)	512 (≈ 1650 µM)	128 (≈ 411 µM)	256 (≈ 823 µM)	512 (≈ 1650 µM)	256 (≈ 823 µM)	128 (≈ 411 µM)	256 (≈ 823 µM)	256 (≈ 823 µM)	128 (≈ 411 µM)	128 (≈ 411 µM)
Cc1cc(=O)oc2cc(OCCCCCBr)ccc12	512 (≈ 1570 µM)	256 (≈ 787 µM)	128 (≈ 394 µM)	512 (≈ 1570 µM)	256 (≈ 787 µM)	512 (≈ 1570 µM)	256 (≈ 787 µM)	256 (≈ 787 µM)	512 (≈ 1570 µM)	128 (≈ 394 µM)	128 (≈ 394 µM)
Cc1cc(=O)oc2cc(OCCCCCCBr)ccc12	512 (≈ 1510 µM)	512 (≈ 1510 µM)	64 (≈ 189 µM)	256 (≈ 755 µM)	512 (≈ 1510 µM)	256 (≈ 755 µM)	64 (≈ 189 µM)	256 (≈ 755 µM)	256 (≈ 755 µM)	256 (≈ 755 µM)	128 (≈ 377 µM)
Cc1cc(=O)oc2cc(OCCCCCBr)cc(OCCCCCBr)c12	512 (≈ 1040 µM)	256 (≈ 522 µM)	128 (≈ 261 µM)	256 (≈ 522 µM)	128 (≈ 261 µM)	256 (≈ 522 µM)	128 (≈ 261 µM)	256 (≈ 522 µM)	256 (≈ 522 µM)	128 (≈ 261 µM)	128 (≈ 261 µM)
Cc1cc(=O)oc2cc(OCCCCn3cncn3)ccc12	8 (≈ 26.7 µM)	16 (≈ 53.5 µM)	2 (≈ 6.68 µM)	4 (≈ 13.4 µM)	16 (≈ 53.5 µM)	16 (≈ 53.5 µM)	4 (≈ 13.4 µM)	8 (≈ 26.7 µM)	16 (≈ 53.5 µM)	2 (≈ 6.68 µM)	2 (≈ 6.68 µM)
Cc1cc(=O)oc2cc(OCCCCCn3cncn3)ccc12	32 (≈ 102 µM)	32 (≈ 102 µM)	4 (≈ 12.8 µM)	16 (≈ 51.1 µM)	16 (≈ 51.1 µM)	32 (≈ 102 µM)	8 (≈ 25.5 µM)	16 (≈ 51.1 µM)	16 (≈ 51.1 µM)	8 (≈ 25.5 µM)	4 (≈ 12.8 µM)
Cc1cc(=O)oc2cc(OCCCCCCn3cncn3)ccc12	32 (≈ 97.7 µM)	32 (≈ 97.7 µM)	8 (≈ 24.4 µM)	32 (≈ 97.7 µM)	32 (≈ 97.7 µM)	32 (≈ 97.7 µM)	8 (≈ 24.4 µM)	16 (≈ 48.9 µM)	32 (≈ 97.7 µM)	16 (≈ 48.9 µM)	8 (≈ 24.4 µM)
Cc1cc(=O)oc2cc(OCc3ccc(Cn4cncn4)cc3)ccc12	64 (≈ 184 µM)	64 (≈ 184 µM)	32 (≈ 92.1 µM)	64 (≈ 184 µM)	64 (≈ 184 µM)	64 (≈ 184 µM)	32 (≈ 92.1 µM)	64 (≈ 184 µM)	64 (≈ 184 µM)	32 (≈ 92.1 µM)	32 (≈ 92.1 µM)
Cc1cc(=O)oc2cc(OCCCCn3cncn3)cc(OCCCCn3cncn3)c12	1 (≈ 2.28 µM)	1 (≈ 2.28 µM)	1 (≈ 2.28 µM)	2 (≈ 4.56 µM)	4 (≈ 9.12 µM)	2 (≈ 4.56 µM)	1 (≈ 2.28 µM)	2 (≈ 4.56 µM)	1 (≈ 2.28 µM)	1 (≈ 2.28 µM)	2 (≈ 4.56 µM)
Cc1cc(=O)oc2cc(OCCCCCn3cncn3)cc(OCCCCCn3cncn3)c12	8 (≈ 17.1 µM)	4 (≈ 8.57 µM)	2 (≈ 4.29 µM)	4 (≈ 8.57 µM)	32 (≈ 68.6 µM)	4 (≈ 8.57 µM)	4 (≈ 8.57 µM)	8 (≈ 17.1 µM)	4 (≈ 8.57 µM)	2 (≈ 4.29 µM)	4 (≈ 8.57 µM)
Cc1cc(=O)oc2cc(OCCCCCCn3cncn3)cc(OCCCCCCn3cncn3)c12	8 (≈ 16.2 µM)	8 (≈ 16.2 µM)	8 (≈ 16.2 µM)	4 (≈ 8.09 µM)	32 (≈ 64.7 µM)	8 (≈ 16.2 µM)	8 (≈ 16.2 µM)	16 (≈ 32.3 µM)	16 (≈ 32.3 µM)	4 (≈ 8.09 µM)	4 (≈ 8.09 µM)
Cc1cc(=O)oc2cc(OCc3ccc(Cn4cncn4)cc3)cc(OCc3ccc(Cn4cncn4)cc3)c12	64 (≈ 120 µM)	64 (≈ 120 µM)	32 (≈ 59.9 µM)	32 (≈ 59.9 µM)	64 (≈ 120 µM)	32 (≈ 59.9 µM)	64 (≈ 120 µM)	64 (≈ 120 µM)	32 (≈ 59.9 µM)	32 (≈ 59.9 µM)	64 (≈ 120 µM)
Cc1cc(=O)oc2cc(OCCCCn3cncn3)ccc12.Cl	4	16	2	4	8	8	2	8	16	2	2
Cc1cc(=O)oc2cc(OCc3ccc(Cn4cncn4)cc3)ccc12.Cl	16	16	8	16	16	16	8	16	16	8	8
Cc1cc(=O)oc2cc(OCCCCn3cncn3)cc(OCCCCn3cncn3)c12.Cl	1	1	1	2	2	2	1	2	1	1	1
Cc1cc(=O)oc2cc(OCc3ccc(Cn4cncn4)cc3)cc(OCc3ccc(Cn4cncn4)cc3)c12.Cl	8	16	8	16	16	16	16	16	16	8	16
Cc1cc(=O)oc2cc(OCCCCOc3ccc4c(C)cc(=O)oc4c3)ccc12	256 (≈ 630 µM)	512 (≈ 1260 µM)	128 (≈ 315 µM)	256 (≈ 630 µM)	512 (≈ 1260 µM)	256 (≈ 630 µM)	128 (≈ 315 µM)	512 (≈ 1260 µM)	256 (≈ 630 µM)	512 (≈ 1260 µM)	128 (≈ 315 µM)
O=C(N[C@H](CO)[C@H](O)c1ccc([N+](=O)[O-])cc1)C(Cl)Cl [CHLORAMPHENICOL]	8 (≈ 24.8 µM)	4 (≈ 12.4 µM)	4 (≈ 12.4 µM)			8 (≈ 24.8 µM)	≤ 4	16 (≈ 49.5 µM)	4 (≈ 12.4 µM)		8 (≈ 24.8 µM)
CCn1cc(C(=O)O)c(=O)c2cc(F)c(N3CCNCC3)nc21 [ENOXACIN]	1 (≈ 3.12 µM)	1 (≈ 3.12 µM)	1 (≈ 3.12 µM)			1 (≈ 3.12 µM)	≤ 1	4 (≈ 12.5 µM)	2 (≈ 6.24 µM)		1 (≈ 3.12 µM)
OC(Cn1cncn1)(Cn1cncn1)c1ccc(F)cc1F [FLUCONAZOLE]				2 (≈ 6.53 µM)	128 (≈ 418 µM)					1 (≈ 3.27 µM)	
